Published values collected from several papers.
Protocols differ between the studies behind these lines.
Target: Mitogen-activated protein kinase kinase kinase 10 (MAP3K10, Homo sapiens, UniProt Q02779)

Compound	assay	conditions	quantity	value
Cc1cc(NC(=O)c2cccc3cc(-c4cccc5[nH]nc(N)c45)ccc23)ccc1F	enzyme activity, inhibitor	0.1 µM	activity vs control	98%
CNCc1ccccc1-c1csc([C@@H](C)Nc2nc(C)nc3cc(OC)c(OC)cc23)c1	cell-free assay, competition with immobilised ligand	1 µM	remaining binding	96%
N#CCCc1ccc2c(c1)-c1[nH]c3ccc([N+](=O)[O-])cc3c1CC(=O)N2	cell-free assay	0.5 µM	remaining signal	30%
Cc1ccc(C(=O)Nc2ccc(CN3CCN(C)CC3)c(C(F)(F)F)c2)cc1C#Cc1cnc2cccnn12	enzyme activity, inhibitor	23.5 nM	remaining activity	69%
Nc1ncnc2occ(-c3ccc(NC(=O)Nc4cc(C(F)(F)F)ccc4F)cc3)c12	cell-free assay, inhibitor	20 µM	remaining signal	0%
O=C(Nc1cnn(-c2csc(C(=O)NC3COC3)c2)c1)Nc1c(F)cccc1Cl	enzyme activity, inhibitor	5 µM	remaining activity	94.3%
CC/C(=N\NC(=O)NCc1cccc(O)c1)c1ccc(O)c(C)c1O	enzyme activity, inhibitor	0.1 µM	inhibition	6.2%
Oc1ccc(-c2nc(-c3ccncc3)c(-c3ccc(F)cc3)[nH]2)cc1	cell-free assay	0.5 µM	remaining signal	32.8%
CC(C)(C)c1nc(-c2cccc(NS(=O)(=O)c3c(F)cccc3F)c2F)c(-c2ccnc(N)n2)s1	enzyme activity, inhibitor, radiometric	1 µM	remaining activity	91%
COc1cccc2c(NCc3ccccc3)nc(-n3c(N)nc4ccccc43)nc12	target engagement in cells, inhibitor, chemoproteomics	20 mM	inhibition	17.4%
CC(C)(O)c1cncc(-c2nc3ccc(F)cc3n2C2CC2)c1	cell-free assay, competition with immobilised ligand	1 µM	remaining binding	100%
COc1cc2c(N3CCN(C(=O)Nc4ccc(OC(C)C)cc4)CC3)ncnc2cc1OCCCN1CCCCC1	cell-free assay	0.5 µM	remaining signal	101%
C[C@H](NC(=O)c1cnc2n1[C@](C)(Cc1ccc(C#N)cc1)C(=O)N2c1cc(Cl)c(F)c(Cl)c1)C(=O)NC1(c2ccccn2)CC1	cell-free assay, competition with immobilised ligand	1 µM	remaining binding	100%
CNC(=O)c1cc(Oc2ccc(NC(=O)Nc3ccc(Cl)c(C(F)(F)F)c3)cc2)ccn1	cell-free assay	0.5 µM	remaining signal	104%
O=C(N1CCS(=O)(=O)CC1)N1C[C@H](c2ccc(OC(F)(F)F)cc2)C[C@H](c2nc(C3CC3)no2)C1	cell-free assay, competition with immobilised ligand	1 µM	remaining binding	99%
COc1cc(Cl)c(C(=O)N[C@@H](CN[C@H]2CC[C@@H](N)CC2)Cc2ccc(C#N)cc2)cc1-c1ccc(CN[C@H](C)c2ccc(C)cc2)o1	enzyme activity, inhibitor	1 µM	remaining activity	97%
Cn1nc(C(=O)NCc2ccc(C(=O)O)cc2)cc1-c1ccc2[nH]ccc2c1	cell-free assay, competition with immobilised ligand	0.1 µM	remaining binding	100%
Cc1sc(C(=O)NC2COC2)cc1-n1cc(NC(=O)Nc2c(F)cccc2Cl)cn1	enzyme activity, inhibitor	10 µM	remaining activity	90.8%
